# EBI2 antag: EBI2 receptor antagonists, beta-arrestin recruitment, primary screen, cell-based, luminescence, 7a,25-OHC stimulation, uHTS; G-protein coupled receptor 183 (Homo sapiens), P32249; 7a,25-OHC stimulated; inhibition, % at 5 µM; actives 0.81% (n = 360,000); in the data active means inhibition above about 38%;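 further: enzyme fragment complementation signal reports receptor beta-arrestin coupling in cells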
# CCR6 antagonist: CCR6 receptor antagonists, primary screen, cell-based, CHO-K1, luminescence, beta-arrestin, uHTS; AID 493098, 2011; actives 0.49% (n = 340,000); inhibition, % at 20 µM; CHO-K1 CCR6 PathHunter beta-arrestin, CCL20-stimulated;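 active means compounds whose inhibition of the agonist-driven luminescence signal at 20 µM reaches about 50%, limit read from the data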;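 further: cells stimulated with CCL20 at 14 nM final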
# APJ antagonist: antagonists of human apelin receptor APJ, primary screen, CHO-K1 cells, beta-arrestin complementation, luminescence; P35414; inhibition, % at 20 µM; actives 0.32% (n = 330,000);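 active means inhibition above about 40% at 20 µM, limit read from the data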;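 further: cells challenged with 10 nM apelin-13 agonist together with compound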
# Target sequence (P35414 whole entry, looked up): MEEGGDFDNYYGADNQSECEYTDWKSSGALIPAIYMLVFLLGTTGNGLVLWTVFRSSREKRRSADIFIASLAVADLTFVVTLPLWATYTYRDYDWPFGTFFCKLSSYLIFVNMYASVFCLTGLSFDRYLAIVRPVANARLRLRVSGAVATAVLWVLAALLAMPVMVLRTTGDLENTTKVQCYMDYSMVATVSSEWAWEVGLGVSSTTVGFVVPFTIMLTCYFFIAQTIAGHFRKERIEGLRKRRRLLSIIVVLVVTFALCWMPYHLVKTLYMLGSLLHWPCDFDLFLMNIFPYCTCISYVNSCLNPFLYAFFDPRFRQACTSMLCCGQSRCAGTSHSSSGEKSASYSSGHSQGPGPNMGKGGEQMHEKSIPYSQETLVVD
# CXCR6 inh: CXCR6 receptor inhibitors, primary screen, cell-based, beta-arrestin, luminescence, CHO-K1 PathHunter, 1536-well; inhibition, % at 20 µM; actives 0.36% (n = 360,000); in the data active means inhibition above about 34%, passing the limit was not always enough;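 further: antagonist mode with CXCL16 agonist at 10 nM final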
# APJ agonist: agonists of human apelin receptor APJ, primary screen, CHO-K1 cells, PathHunter beta-arrestin, luminescence. P35414. 0% DMSO wells, 100% apelin. activation, % at 20 µM. actives 0.11% (n = 330,000). AID 2520, 2010;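 active means activation more than six SD over the plate average, tested at 20 µM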
#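 Test system – PathHunter CHO-K1 APJ (AGTRL-1) beta-arrestin reporter cells · Input – 1000 cells/well · Compound – single test compound dose, 20 µM final, 1% DMSO · Times – compound stimulation 90 min at 25 °C, detection 60 min · Technique – beta-gal luminescence · Read-out basis – APJ–arrestin association signal · Control set – negative DMSO alone, positive Apelin-13 at 10 nM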
# HTR2A ag: mouse Htr2a agonists via beta-arrestin recruitment, primary screen, cell-based, luminescence; AID 624169, 2012; actives 0.66% (n = 360,000); CHO-K1 mHTR2A beta-arrestin complementation; percent of 30 µM serotonin response; activation, % at 7.6 µM; 5-hydroxytryptamine receptor 2A (Mus musculus), P35363;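 active means activation above a run cutoff, the mean activation of all tested compounds plus 3 SD, cut at about 14% in these data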
# EBI2 antag conf: EBI2 antagonist hit retest, beta-arrestin, confirmation, cell-based, single concentration, luminescence, 7a,25-OHC stimulation | AID 651997, 2013 | shares compounds with EBI2 antag | inhibition, % at 5 µM | actives 29% (n = 2,400) | 7a,25-OHC antagonism;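 active means inhibition of at least 50%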
# EBI2 ag: EBI2 agonist activity of antagonist hits, confirmation, counter-screen for EBI2 antagonist project, cell-based, single concentration, agonist mode, luminescence; AID 652000, 2013; EBI2-expressing cells, 60 min; 0% vehicle, 100% 7α,25-dihydroxycholesterol control; shares compounds with EBI2 antag; 2,400 tested, under 10 active; activation, % at 5 µM;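 active means activation of at least 50%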
# bGal cs: E. coli beta-galactosidase enzyme inhibition, confirmation, counter-screen for EBI2 antagonist project, biochemical, luminescence, single concentration | shares compounds with EBI2 antag | purified beta-galactosidase, luminescent Galacton Star, 15 min | inhibition, % at 5 µM | actives 1% (n = 2,400);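 active means replicate-average signal at least 3 plate SD below neutral wells, shown as high inhibition, flagging enzyme-inhibiting false positives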;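 further: higher means stronger loss of beta-gal luminescence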
# Hits are given with their value; i = inactive; nt = no result shown; ! = not active in a repeat. Compounds with a hit are over-represented: about 2.2% of the library has one in this group of screens.
SMILES,EBI2 antag,CCR6 antagonist,APJ antagonist,CXCR6 inh,APJ agonist,HTR2A ag,EBI2 antag conf,EBI2 ag,bGal cs
COc1ccc(-c2nnc(C3CCN(S(=O)(=O)c4ccccc4)CC3)o2)cc1,47.4,i,i,i,i,i,i,i,i
CC1(c2nnc(-c3ccc(F)cc3)o2)CC(c2c(Cl)cccc2Cl)=NO1 (stereo not given),50,i,i,i,i,i,i,i,i
O=C(CSc1nnc(-c2ccc(O)cc2)n1Cc1ccco1)N1CCc2ccccc2C1,76,i,i,i,i,i,i,i,i
O=C(CSc1ccc(Cl)cc1)N1CCN(c2ccc([N+](=O)[O-])cc2Cl)CC1,84,i,i,i,i,i,i,i,i
Cc1c(Cl)cccc1NC(=O)CSc1nnc(C)n1CC1CCCO1 (stereo not given),i,i,i,i,i,i,nt,nt,nt
COc1ccc([C@H]2C[C@@H](O)[C@H](n3cc(-c4ccc(F)cc4)nn3)CN2C(=O)C2CCCCC2)cc1,i,nt,nt,i,nt,i,nt,nt,nt
C=CCn1c(SCc2ccc(C(=O)Nc3ccccc3)cc2)nnc1-c1ccccc1,49.3,i,i,i,i,i,i,i,i
CNC(=S)N1N=C(c2ccc(C)cc2)CC1c1ccc(Cl)cc1 (stereo not given),73,i,i,i,i,i,62,i,i
COc1ccc(OCC(=O)N(C)Cc2ccccc2)cc1,63,i,i,i,i,i,56,i,i
CC(C)c1ccc(NC(=O)C2(C)Cc3c(-c4ccc(N(C)C)cc4)ccnc3O2)cc1 (stereo not given),i,nt,nt,i,nt,i,nt,nt,nt
CC1(c2nnc(-c3ccc(Cl)cc3)o2)CC(c2c(Cl)cccc2Cl)=NO1 (stereo not given),52,i,i,i,i,i,60,i,i
COc1ccc(N2CCN(C(=O)c3cc(=O)c4cc(C)c(C)cc4o3)CC2)cc1,92,i,i,i,i,i,87,i,i
CCCCCCCCN1C(=O)[C@H](CC(=O)N2CCN(C(=O)c3ccco3)CC2)C[C@@]2(C(=O)OC)CC(C)(C)CC=C12,i,nt,nt,nt,nt,i,nt,nt,nt
CCOC(=O)[C@]12CCC=C1N(CCC1=CCCCC1)C(=O)[C@H](CC(=O)N1CCCC1)C2,i,nt,nt,i,nt,i,nt,nt,nt
CO[C@H](C(=O)N(C)C[C@@H]1OCc2ccccc2-c2c(n(C)c3ccccc23)C(=O)N([C@H](C)CO)C[C@@H]1C)c1ccccc1,i,nt,nt,i,nt,i,nt,nt,nt
Cc1ccc(NNC(=S)Nc2ccc(C(C)C)cc2)c(C)c1,70.1,i,i,i,i,i,62.4,i,i
CCCCN1C(=O)C(=O)NC[C@@H]1Cc1ccc(O)cc1,i,nt,nt,i,nt,i,nt,nt,nt
COc1ccc(-c2ccc(-c3nc4ccc(C)cn4c3NC3CCCCC3)cc2OC)cc1,72,i,i,i,i,i,65!,i,i
COc1ccc(C(=O)C(=O)N2CCC(Cc3ccccc3)CC2)cc1OC,i,nt,nt,nt,nt,i,nt,nt,nt
COc1ccc(C=C(C#N)C(=O)c2ccccc2)cc1,i,nt,nt,i,nt,i,nt,nt,nt
O=C(/C=C/c1ccc(Cl)cc1)N1CCN(c2c(Cl)cccc2[N+](=O)[O-])CC1,98,i,i,i,i,i,91,i,i
CC(=O)N1CCOc2ccc(S(=O)(=O)N3CCC(C(=O)NCc4ccc(F)cc4)CC3)cc21,69,i,i,i,i,i,56,i,i
COc1ccccc1N1CCN(C(=O)c2ccc(Cn3c(=S)[nH]c4cc5c(cc4c3=O)OCO5)cc2)CC1,i,i,i,i,i,i,nt,nt,nt
CC(=O)Nc1ccc(C=NNc2ccc([N+](=O)[O-])cc2S(=O)(=O)Nc2ccccc2C(=O)O)cc1,i,i,i,i,i,i,nt,nt,nt
CCCCCCCCN1C(=O)[C@H](CC(=O)NCc2cccs2)C[C@@]2(C(=O)OC)CC(C)(C)CC=C12,i,nt,nt,nt,nt,i,nt,nt,nt
SMILES,EBI2 antag,CCR6 antagonist,APJ antagonist,CXCR6 inh,APJ agonist,HTR2A ag,EBI2 antag conf,EBI2 ag,bGal cs
COC(=O)/C=C1\C(=O)N(c2nc3ccccc3s2)C(=S)N1c1ccc(F)cc1,89,i,i,i,i,i,90,i,i
COC(=O)c1ccc(OC)c(CSc2nnc(COc3ccc(OC)cc3)o2)c1,49,i,i,i,i,i,i,i,i
Cc1cccc2sc(N(CCCN(C)C)C(=O)c3ccc(S(=O)(=O)N4CCc5ccccc5C4)cc3)nc12,i,i,i,i,i,i,nt,nt,nt
CN(C)c1ccnc2sc3c(SCc4ccc(Cl)cc4)ncnc3c12,54,i,i,i,i,i,i,i,i
O=C(NCc1ccco1)c1ccc(Cn2c(=O)c3ccccc3n(Cc3ccc(Cl)cc3)c2=O)cc1,i,i,i,i,i,i,nt,nt,nt
COc1ccc(N2CCN(C(=O)C(=O)c3cc(OC)c4ccccc4c3)CC2)cc1,i,nt,nt,nt,nt,i,nt,nt,nt
CC1CCN(S(=O)(=O)c2cn(CC(=O)Nc3cccc(C#N)c3)cn2)CC1,i,i,i,i,i,i,nt,nt,nt
CC(=O)c1ccc(S(=O)(=O)N2CCN(C(=O)CSc3ccc(C)c(C)c3)CC2)cc1,70,i,i,i,i,i,i,i,i
O=C(NCc1ccc(Cl)cc1)C1CCC(CNS(=O)(=O)c2ccccc2)CC1 (stereo not given),59,i,i,i,i,i,i,i,i
Cc1cccc(OCc2nnc(SCC(=O)N3c4ccccc4CCc4ccccc43)o2)c1,52,i,i,i,i,i,i,i,i
Cc1nc2sc3c(NCc4ccco4)ncnc3c2c2c1COC(C)(C)C2,i,i,i,i,i,i,nt,nt,nt
O=C(c1ccoc1)N1CCN(c2cc(-c3cccnc3)nc3cc(-c4cccc(Cl)c4)nn23)CC1,i,nt,nt,i,nt,i,nt,nt,nt
COc1ccc(/C=N/NC(=O)CSc2nnc(CCCc3ccc(OC)c(C)c3)o2)cc1,47,i,i,i,i,i,i,i,i
O=C(c1cc2cc(Cl)ccc2[nH]1)N1CCN(Cc2ccc3c(c2)OCO3)CC1,95,i,i,i,i,i,85,i,i
Cc1ccc(/C=C/C(=O)N2CCCN(C(=O)/C=C/c3ccc(C)cc3)CC2)cc1,94,i,i,i,i,i,82,i,i
